# NR2E3 ag-1: NR2E3 agonists in two-hybrid cells, primary screen, cell-based, luminescence, CHO-S, Gal4-NCOR/VP16-NR2E3; Photoreceptor-specific nuclear receptor (Homo sapiens), Q9Y5X4; luciferase; inhibition of corepressor binding, % at 3.98 µM; 360,000 compounds, 0.35% hits; AID 602229, 2012;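 active = inhibition above the mean of all tested compounds plus 3 SD, cut at about 70% in these data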;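 also: 0% = DMSO with NR2E3 transfected cells and 100% = cells lacking NR2E3 construct; higher means lower luciferase signal from less NR2E3 corepressor binding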
# Target sequence (Q9Y5X4 whole entry, looked up, the tested form may be a part): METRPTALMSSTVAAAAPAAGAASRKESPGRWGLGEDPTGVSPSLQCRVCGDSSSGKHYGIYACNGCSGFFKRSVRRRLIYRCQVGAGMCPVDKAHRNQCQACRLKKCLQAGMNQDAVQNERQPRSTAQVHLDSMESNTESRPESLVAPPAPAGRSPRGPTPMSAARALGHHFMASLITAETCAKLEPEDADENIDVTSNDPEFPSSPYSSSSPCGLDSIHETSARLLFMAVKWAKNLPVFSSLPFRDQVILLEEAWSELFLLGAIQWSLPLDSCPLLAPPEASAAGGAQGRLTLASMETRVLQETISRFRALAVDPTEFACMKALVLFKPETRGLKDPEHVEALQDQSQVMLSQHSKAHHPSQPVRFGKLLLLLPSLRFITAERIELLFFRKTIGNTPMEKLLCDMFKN
# NR2E3 ag-2: inhibitors of NR2E3-RetCOR corepressor binding, primary screen, NR2E3 agonist project, biochemical, TR-FRET, GST-NR2E3, biotin-RetCOR | 1536-well | inhibition of corepressor binding, % at 4.78 µM | 320,000 compounds, 0.12% hits | AID 2300, 2010;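 active = percent inhibition above the cutoff of mean plus 3 SD of all tested compounds, set per screening campaign, cut at about 20% in these data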;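 also: 0% = DMSO wells and 100% = biotin wells as full block of FRET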
#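 Test system – NR2E3–RetCOR corepressor complex · Quantity – NR2E3 fusion 1.35 nM · Buffer or medium – Tris pH 7.5 · Incubation – Compound–protein incubation for 5 h at 4 °C · Technique – TR-FRET, Eu(K)-anti-GST donor, streptavidin-D2 acceptor, ex 340, em 617/671 nm · Evaluation – percent inhibition of 671/617 nm emission ratio versus biotin and DMSO controls · Plate – 1536-well format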
# Rev-erbA mod: modulators of Rev-erb alpha DNA binding, primary screen, biochemical, FITC-DNA, fluorescence polarization, uHTS | Nuclear receptor subfamily 1 group D member 1 (Homo sapiens), P20393 | Rev-erbα–FITC-DNA binding, 90 min | activity, % at 10 µM | 370,000 compounds, 0.79% hits;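 active = activity above about 14%, limit read from the data; passing the limit was not always enough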;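 also: 0% = DMSO wells with 35 nM protein and 100% = DMSO wells with 750 nM protein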
# MC4R antagonist: MC4R antagonists of cAMP signaling, primary screen, cell-based, TR-FRET, antagonist arm of biased-ligand search; inhibition, % at 6.5 µM; Melanocortin receptor 4 (Homo sapiens), P32245; 360,000 compounds, 0.48% hits; MC4R-expressing cells, MTII-stimulated cAMP, LANCE TR-FRET; AID 540295, 2011;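 active = inhibition above its plate's cutoff, the mean of tested wells on that plate plus 3 SD, cut at about 29% in these data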;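 also: 0% = Melanotan II alone and 100% = Melanotan II plus saturating MCL0020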
# Target sequence (P32245 whole entry, looked up): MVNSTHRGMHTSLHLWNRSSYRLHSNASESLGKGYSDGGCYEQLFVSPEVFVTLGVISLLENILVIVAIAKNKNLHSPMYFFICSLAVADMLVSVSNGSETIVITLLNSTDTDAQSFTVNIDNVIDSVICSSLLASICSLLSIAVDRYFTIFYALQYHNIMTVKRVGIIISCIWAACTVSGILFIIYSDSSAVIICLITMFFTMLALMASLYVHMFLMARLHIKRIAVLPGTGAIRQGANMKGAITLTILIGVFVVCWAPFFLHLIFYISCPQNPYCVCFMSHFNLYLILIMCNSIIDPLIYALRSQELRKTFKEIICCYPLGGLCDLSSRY
#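 System: U2OS-MC4R stable cell line; Technique: Eu-cAMP/anti-cAMP TR-FRET, emission 671 nm; Repeats: single well per compound; Also added: Melanotan II; Dosing: one concentration, 6.5 µM nominal; Schedule: 30-min compound, 1-h challenge, 1-h detection, room temperature.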
# MC4R ag barr: MC4R agonists recruiting beta-arrestin, primary screen, cell-based, luminescence, agonist arm of biased-ligand search | Melanocortin receptor 4 (Homo sapiens), P32245 | U2OS MC4R beta-arrestin complementation; percent of melanotan II response, DMSO zero | activation, % at 8.9 µM | 360,000 compounds, 0.98% hits | AID 540308, 2011;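 active = activation above a per-plate cutoff, the mean activation of sample wells on that plate plus 3 SD, cut at about 8% in these data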
# PG9 Ab binder: binders of HIV-1 gp120 antibody PG9, primary screen, biochemical, TR-FRET; inhibition, % at 6.7 µM; AID 624416, 2012; HIV-1 gp120 / PG9 antibody interaction; TR-FRET gp120-PG9 antibody binding; 360,000 compounds, 0.43% hits; in the data active = inhibition above about 8.5%
# Rev-erbA confirm: modulators of Rev-erb alpha DNA binding, confirmation, biochemical, FITC-DNA, fluorescence polarization, single point. 90 min. activation, % at 25 µM. shares compounds with Rev-erbA mod. 3,000 compounds, 61% hits;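 active = activation at or above a set limit, or at least 3 SD above the negative control mean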;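 also: 0% = 35 nM protein with DMSO and 100% = 750 nM protein high control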
# RORg counter: modulation of RORgamma DNA binding, dose response, counter-screen for Rev-erb alpha modulator project, biochemical, fluorescence polarization, FITC-DNA. purified RORgamma protein-FITC-DNA binding. IC50, µM. shares compounds with Rev-erbA mod. AID 1259320, 2017. 910 compounds, 8% hits;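 active = Compounds whose fitted half-maximal concentration for disrupting protein-DNA binding is below 10 micromolar; the record names Rev-erb in its text, so the target is in doubt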
# An asterisk follows results filed as active; i = inactive; / = not tested or not shown. Hits are enriched below; roughly 2.7% of the tested compounds scored in any of these assays.
SMILES,NR2E3 ag-1,NR2E3 ag-2,Rev-erbA mod,MC4R antagonist,MC4R ag barr,PG9 Ab binder,Rev-erbA confirm,others
CCCCn1c(-c2ccc(F)c(F)c2)nc2cc3[nH]c(=O)c(C(C)C)nc3cc21,2.9,3.1,17.8*,4.2,2.5,-1.8,13.8,
COCCn1c(=NC(=O)CCS(=O)(=O)c2ccccc2)sc2c(OC)ccc(OC)c21,-61.2,-2.9,14.5,5.3,0.9,0.8,/,
COc1ccc(NC(=S)NC(NC(=O)C(C)C)C(Cl)(Cl)Cl)c([N+](=O)[O-])c1 (centres undefined),-1.2,2.9,11.3,-0.2,-0.3,-0.7,/,
CCN(CC)c1ccc2cc(-c3nc(-c4ccc(OC)cc4)cs3)c(=O)oc2c1,/,0.8,40.4*,/,/,0.1,29.0*,
Cc1ccc(C)c2[nH]c(=O)c(CN(CC3CCCO3)S(=O)(=O)c3ccc4c(c3)OCCO4)cc12 (centres undefined),0.5,-1.2,-0.5,16.7,2.1,-0.8,/,
Cc1ccc(C(=O)N2N=C(c3ccccc3O)CC2c2ccccc2)cc1 (centres undefined),11.8,0.1,37.9*,2.3,0.6,1.2,25.0*,
CCOc1cc(CNCCc2c[nH]c3ccccc23)cc(Cl)c1OCC(N)=O,-34.5,-4.1,3.4,16.7,1.0,-2.6,/,
Cc1ccc(S(=O)(=O)NCCC(=O)OCC(=O)N2CCCC2=O)cc1,-8.0,-3.7,1.8,5.1,-1.6,0.9,/,
CC(C)(C)c1ccc(-c2nnc3sc(-c4ccccn4)nn23)cc1,-3.6,1.5,21.8*,0.8,5.3,4.4,21.0*,
N#Cc1c(N)nc(SCc2ccncc2)c(C#N)c1-c1cccs1,4.5,-1.9,8.8,-31.0,1.1,-0.1,/,
COCCN(CCOC)S(=O)(=O)c1ccc(C(=O)Nc2nc(-c3ccccc3)c(C(=O)c3ccccc3)s2)cc1,6.6,5.3,1.7,4.7,-1.6,-1.9,/,
Cc1ccc(C(=O)Nc2ccc(N3CCCC3)cc2)c(C)c1,-23.4,-0.2,-2.5,10.2,-0.1,0.1,/,
O=C(NN1CCOCC1)c1cc(-c2ccc(Br)s2)nc2ccccc12,-24.9,-0.8,32.0*,13.9,1.7,-10.1,6.5,
CN(C)c1ccc(/C=C(/C(=O)c2ccc(Cl)cc2Cl)n2cncn2)cc1,-4.0,-1.2,21.2*,3.7,-2.8,-2.3,17.8*,
Cc1ccc(CCc2nnc(SCC(=O)Nc3cc(Cl)ccc3Cl)n2-c2ccccc2)o1,19.7,-1.4,1.0,13.1,-0.6,-0.5,/,
Cc1ccccc1NC(=O)CC1(c2ccc(N(C)C)cc2)C(=O)c2ccccc2C1=O,9.6,2.1,4.3,9.7,-0.5,-3.3,/,
COc1ccc(CN2CCCC(CO)(Cc3ccc(F)cc3)C2)cc1C (centres undefined),-16.1,0.9,12.6*,-6.6,-0.4,-1.7,3.1,
N#Cc1ccc(Cn2ccc3ccc(-c4ccc5ccn(C(=O)c6ccccc6)c5c4)cc32)cc1,/,/,5.0,/,/,/,/,
CCn1cc(C(=O)OCC(=O)Nc2cccc(Cl)c2Cl)c(=O)c2ccc(C)nc21,-2.6,1.3,42.5*,7.2,1.8,-0.6,18.9*,
COC(=O)c1cccc(Cn2ccc3ccc(-c4ccc5ccn(C(=O)c6cccc(OC)c6)c5c4)cc32)c1,/,/,38.6*,/,/,/,53.9*,RORg counter=i
O=C(NNC(=O)c1ccccc1[N+](=O)[O-])c1ccccn1,-8.5,5.1,-1.8,6.0,-1.5,2.6,/,
CCOc1ccccc1Nc1nc(N)nc(Cl)c1CC,-14.9,/,-5.3,10.8,-1.3,-1.1,/,
CN(CC(=O)Nc1ccc(F)cc1)C(=O)COC(=O)CNC(=O)c1sc2ccccc2c1Cl,20.4,-1.2,22.8*,16.3,-3.8,6.2,9.1,
CC(NC(=O)c1ccc(N(C)C)cc1)C1CC2CCC1C2 (centres undefined),9.3,/,31.5*,4.5,-0.1,-1.5,18.3*,
O=C(O)c1ccc(CN2C[C@@H](CO)O[C@@H](n3cnc4c(Nc5ccccc5)ncnc43)C2)cc1,-0.7,/,-11.8,2.6,-1.5,1.0,/,
SMILES,NR2E3 ag-1,NR2E3 ag-2,Rev-erbA mod,MC4R antagonist,MC4R ag barr,PG9 Ab binder,Rev-erbA confirm,others
Nc1ccncc1N,-2.2,-1.4,-5.0,13.3,0.0,0.1,/,
O=C(Nc1cccc(Cl)c1)NC1CCCCC1,-72.4,3.0,4.6,-1.7,0.4,1.1,/,
Cn1c(O)c(N=NC(=S)Nc2ccccc2F)c2cc(S(=O)(=O)N3CCOCC3)ccc21,-12.1,/,-1.8,8.4,-4.5,-1.5,/,
Cc1cccc(NC(=O)CN(C)C(=O)c2ccc(N3CCCCCC3)c([N+](=O)[O-])c2)c1C,41.3,/,17.2*,12.9,-0.2,0.0,-4.5,
CCC[C@H]1[C@@H](NCc2cccs2)CC[C@@]23CCCN2C(=O)CCC[C@@H]13,/,/,20.6*,/,/,/,11.4*,
CCCCn1c(-c2csc3c2CCCC3)n[nH]c1=S,/,3.5,1.2,/,/,-4.4,/,
N#Cc1cccc(Cn2ccc3ccc(-c4ccc5ccn(Cc6cccc(C#N)c6)c5c4)cc32)c1,/,/,58.9*,/,/,/,37.5*,RORg counter=2.54*
CC(C)(C)c1ccc(C(=O)c2c[nH]c(C(=O)NCc3cccs3)c2)cc1,2.9,3.6,95.8*,10.2,-0.4,3.3,94.4*,RORg counter=i
CCCCN1C(=O)/C(=C/C=C2\Oc3ccccc3N2CC)SC1=S,-8.0,/,15.5*,-1.0,-2.2,0.6,62.3*,RORg counter=i
CC1Cc2ccccc2N1C(=O)CSc1nc2cc3c(cc2cc1C#N)OCO3 (centres undefined),-14.0,1.9,70.5*,3.0,-2.2,4.5,31.6*,
Clc1ccc(-c2cn(-c3nc4ccccc4s3)nn2)cc1,-77.1,/,19.4*,/,/,1.0,6.9,
COc1ccc(CCNC2CC(=O)N(CCc3ccc(OC)c(OC)c3)C2=O)cc1OC (centres undefined),-5.0,/,-0.6,3.7,-0.3,-1.9,/,
Cc1cc(C)c(-c2csc(NC(=O)C3=COCCO3)n2)cc1C,-18.5,3.7,19.1*,12.4,-1.1,-1.8,6.3,
COc1ccc(C(=O)OCC(=O)Nc2nc3c(F)c(F)c(F)cc3s2)cc1OC,-44.4,1.5,19.9*,11.8,-2.0,0.7,3.1,
